Reference: ChEMBL document CHEMBL1157925, “Identification of a novel series of potent RON receptor tyrosine kinase inhibitors” (Bioorg Med Chem Lett, 2010)
Blank lines part the entries; values can stand above or below the molecule they belong to.

Key:
[1] = molecular target: Vascular endothelial growth factor receptor 2 (Homo sapiens, UniProt P35968); assay: Inhibition of VEGFR2
In short: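 GST-fused VEGFR-2/KDR catalytic domain from baculovirus-infected Sf9 cells, glutathione-agarose purified, 5 nM. Buffer: 60 mM Hepes pH 7.5, 3 mM MgCl2, 3 mM MnCl2, 1.2 mM β-mercaptoethanol, 0.1 mg/mL BSA, 3 µM vanadate. Mg-ATP at 2× Km. Enzyme, inhibitor and ATP were first combined for 4 min on ice. Reaction ran on immobilized poly(Glu4,Tyr) at 30 °C for 10 min and was stopped with EDTA. DELFIA Eu-anti-phosphotyrosine read-out. Seven concentrations in triplicate; IC50 from a 4-parameter fit.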

[2] = molecular target: Focal adhesion kinase 1 (Homo sapiens) (UniProt Q05397); assay: Inhibition of FAK; conditions: concentration not given here
In short: (§1)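 Outsourced kinase panel of 23 enzymes (Millipore KinaseProfiler); single test concentration of 0.1 µM; percent inhibition of kinase activity reported.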

[3] = Half life in rat at 2.5 mg/kg, iv; type: ADME, organism-based; parameters: dose 2.5 mg/kg, route intravenous; conditions: in vivo
[4] = molecular target: Tyrosine-protein kinase JAK3 (Homo sapiens) (UniProt P52333); assay: Inhibition of JAK3; conditions: concentration not given here; in short: as §1
[5] = molecular target: RAF proto-oncogene serine/threonine-protein kinase (Homo sapiens) (UniProt P04049); assay: Inhibition of c-Raf; conditions: concentration not given here; in short: as §1
[6] = tested on: Rattus norvegicus; assay: Cmax in rat at 5 mg/kg, po; type: ADME, organism-based; parameters: dose 5 mg/kg, route oral; conditions: in vivo
[7] = molecular target: 3-phosphoinositide-dependent protein kinase 1 (Homo sapiens) (UniProt O15530); assay: Inhibition of PDK1; conditions: concentration not given here
[8] = molecular target: Cytoplasmic tyrosine-protein kinase BMX (Homo sapiens) (UniProt P51813); assay: Inhibition of BMX; conditions: concentration not given here; in short: as §1
[9] = molecular target: Phosphatidylinositol 4,5-bisphosphate 3-kinase catalytic subunit beta isoform (Homo sapiens) (UniProt P42338); assay: Inhibition of PI3Kbeta; conditions: concentration not given here; in short: as §1
[10] = molecular target: Serine/threonine-protein kinase pim-1 (Homo sapiens) (UniProt P11309); assay: Inhibition of PIM1; conditions: concentration not given here; in short: as §1
[11] = molecular target: Serine/threonine-protein kinase Chk1 (Homo sapiens) (UniProt O14757); assay: Inhibition of CHK1; conditions: concentration not given here; in short: as §1
[12] = molecular target: Proto-oncogene tyrosine-protein kinase receptor Ret (Homo sapiens) (UniProt P07949); assay: Inhibition of Ret; conditions: concentration not given here; in short: as §1
[13] = molecular target: RAC-alpha serine/threonine-protein kinase (Homo sapiens) (UniProt P31749); assay: Inhibition of PKBalpha; conditions: concentration not given here; in short: as §1
[14] = molecular target: Mast/stem cell growth factor receptor Kit (Homo sapiens) (UniProt P10721); assay: Inhibition of cKit; conditions: concentration not given here; in short: as §1
[15] = molecular target: Dual specificity mitogen-activated protein kinase kinase 1 (Homo sapiens) (UniProt Q02750); assay: Inhibition of MEK1; conditions: concentration not given here; in short: as §1
[16] = molecular target: Macrophage-stimulating protein receptor (Homo sapiens, UniProt Q04912); assay: Inhibition of TPR-tagged RON catalytic domain expressed in HEK293 cells; type: cell-based
[17] = molecular target: Serine/threonine-protein kinase haspin (Homo sapiens) (UniProt Q8TF76); assay: Inhibition of haspin; conditions: concentration not given here; in short: as §1
[18] = Volume of distribution at steady state in rat at 2.5 mg/kg, iv and 5 mg/kg, po; type: ADME, organism-based; conditions: in vivo, read-out: Vdss
[19] = molecular target: Inhibitor of nuclear factor kappa-B kinase subunit beta (Homo sapiens) (UniProt O14920); assay: Inhibition of IKK-beta; conditions: concentration not given here; in short: as §1
[20] = molecular target: Receptor-type tyrosine-protein kinase FLT3 (Homo sapiens) (UniProt P36888); assay: Inhibition of FLT3; conditions: concentration not given here; in short: as §1
[21] = molecular target: T1, Hepatocyte growth factor receptor (Homo sapiens, UniProt P08581); assay: Inhibition of c-Met
[22] = molecular target: T1, Hepatocyte growth factor receptor; assay: Inhibition of c-Met phosphorylation in human MKN45 cells; type: cell-based, MKN-45
[23] = molecular target: LIM domain kinase 1 (Homo sapiens) (UniProt P53667); assay: Inhibition of LIMK1; conditions: concentration not given here; in short: as §1
[24] = molecular target: Angiopoietin-1 receptor (Homo sapiens) (UniProt Q02763); assay: Inhibition of Tie2; conditions: concentration not given here; in short: as §1
[25] = Tmax in rat at 5 mg/kg, po; type: ADME, organism-based; parameters: dose 5 mg/kg, route oral; conditions: in vivo
[26] = molecular target: Ephrin type-B receptor 4 (Homo sapiens) (UniProt P54760); assay: Inhibition of EphB4; conditions: concentration not given here; in short: as §1
[27] = Clearance in rat at 2.5 mg/kg, iv and 5 mg/kg, po; type: ADME, organism-based; conditions: in vivo
[28] = molecular target: Glycogen synthase kinase-3 beta (Homo sapiens) (UniProt P49841); assay: Inhibition of GSK3-beta; conditions: concentration not given here; in short: as §1
[29] = molecular target: ALK tyrosine kinase receptor (Homo sapiens) (UniProt Q9UM73); assay: Inhibition of ALK; conditions: concentration not given here; in short: as §1
[30] = Oral bioavailability in rat at 5 mg/kg, po; type: ADME, organism-based; conditions: in vivo
[31] = tested on: HCT-116; assay: Antitumor activity against human HCT116 cells by MTT assay

- IC50 [1]: 2000 nM
Compound: Cc1c(C(=O)Nc2ccc(Oc3ccnc4cc(-c5cn(C)cn5)sc34)c(F)c2)cnn1-c1ccccc1

- IC50 [1]: 700 nM
Compound: CN(C)CCN(C)C(=O)c1ccc(-c2cc3nccc(Oc4ccc(NC(=O)c5cnn(-c6ccccc6)c5C(F)(F)F)cc4F)c3s2)cc1

- inhibition [2]: < 40%
- half-life [3]: 2.7 h
- inhibition [4]: < 40%
- inhibition [5]: < 40%
- Cmax normalised [6]: 0.25 µM/mg/kg
- inhibition [7]: < 40%
- IC50 [1]: > 10000 nM
- inhibition [8]: < 40%
- inhibition [9]: < 40%
- inhibition [10]: < 40%
- inhibition [11]: < 40%
- inhibition [12]: < 40%
- inhibition [13]: < 40%
- inhibition [14]: < 40%
- inhibition [15]: < 40%
- IC50 [16]: 50 nM
- inhibition [17]: < 40%
- Vd [18]: 2.4 L/kg
- inhibition [19]: < 40%
- inhibition [20]: 96%
- IC50 [21]: 150 nM
- IC50 [22]: 500 nM
- inhibition [23]: < 40%
- inhibition [24]: < 40%
- Tmax [25]: 6 h
- inhibition [26]: < 40%
- clearance [27]: 10.5 mL/min/kg
- inhibition [28]: < 40%
- inhibition [29]: < 40%
- bioavailability [30]: > 30%
- IC50 ([31]; Homo sapiens, HCT-116): 80 nM
Compound: Cn1cnc(-c2cc3nccc(Oc4ccc(NC(=O)c5cnn(-c6ccccc6)c5C(F)(F)F)cc4F)c3s2)c1

- IC50 [1]: > 20000 nM
- IC50 [16]: > 10000 nM
- IC50 [21]: > 15000 nM
Compound: CNC(=O)c1cc(Oc2ccc(NC(=O)c3cnn(-c4ccccc4)c3C(F)(F)F)cc2F)ccn1

- IC50 [1]: 1900 nM
Compound: CCCc1c(C(=O)Nc2ccc(Oc3ccnc4cc(-c5cn(C)cn5)sc34)c(F)c2)cnn1-c1ccccc1

- IC50 [1]: 1400 nM
Compound: Cn1cnc(-c2cc3nccc(Oc4ccc(NC(=O)c5cnn(-c6ccccc6)c5)cc4F)c3s2)c1

- IC50 [1]: > 2000 nM
Compound: COc1cc2nccc(Oc3ccc(NC(=O)c4cnn(-c5ccccc5)c4C(F)(F)F)cc3F)c2cc1OC

- IC50 [1]: 2500 nM
Compound: CN(C)C(=O)c1ccc(-c2cc3nccc(Oc4ccc(NC(=O)c5cnn(-c6ccccc6)c5C(F)(F)F)cc4F)c3s2)nc1

- IC50 [1]: 5300 nM
Compound: COCCNC(=O)c1ccc(-c2cc3nccc(Oc4ccc(NC(=O)c5cnn(-c6ccccc6)c5C(F)(F)F)cc4F)c3s2)nc1

- IC50 [1]: 1100 nM
Compound: CS(=O)(=O)CCNCc1ccc(-c2cc3nccc(Oc4ccc(NC(=O)c5cnn(-c6ccccc6)c5C(F)(F)F)cc4F)c3s2)cc1

- IC50 [1]: 10 nM
- IC50 ([31]; hct-116): Not Active
Compound: Cn1cnc(-c2cc3nccc(Oc4ccc(NC(=O)N5CCN(c6ccccc6)C5=O)cc4F)c3s2)c1

- IC50 [1]: 700 nM
- IC50 [16]: > 1000 nM
- IC50 [21]: 60 nM
Compound: Cn1cnc(-c2cc3nccc(Oc4ccc(NC(=O)c5cnn(C)c5C(F)(F)F)cc4F)c3s2)c1

- IC50 [1]: 1400 nM
Compound: Cn1ccnc1-c1cc2nccc(Oc3ccc(NC(=O)c4cnn(-c5ccccc5)c4C(F)(F)F)cc3F)c2s1

- IC50 [1]: 1400 nM
Compound: CN(C)C(=O)c1ccc(-c2cc3nccc(Oc4ccc(NC(=O)c5cnn(-c6ccccc6)c5C(F)(F)F)cc4F)c3s2)cc1

- IC50 [1]: 1000 nM
Compound: CN(C)[C@H]1CCN(C(=O)c2ccc(-c3cc4nccc(Oc5ccc(NC(=O)c6cnn(-c7ccccc7)c6C(F)(F)F)cc5F)c4s3)cc2)C1

- IC50 [1]: 3000 nM
Compound: Cn1cnc(-c2cc3nccc(Oc4ccc(NC(=O)c5cnn(C(C)(C)C)c5C(F)(F)F)cc4F)c3s2)c1

- IC50 [1]: 2500 nM
Compound: COC[C@H](C)N(Cc1ccc(-c2cc3nccc(Oc4ccc(NC(=O)c5cnn(-c6ccccc6)c5C(F)(F)F)cc4F)c3s2)cc1)C(C)=O

- IC50 [1]: 800 nM
- IC50 [16]: > 1000 nM
- IC50 [21]: 180 nM
Compound: Cn1cnc(-c2cc3nccc(Oc4ccc(NC(=O)c5cnn(-c6ccccc6)c5N)cc4F)c3s2)c1

- IC50 [1]: 1400 nM
Compound: CC(=O)N1CC=C(c2cc3nccc(Oc4ccc(NC(=O)c5cnn(-c6ccccc6)c5C(F)(F)F)cc4F)c3s2)CC1
